ChEMBL document CHEMBL1139854, “Phenalenone-type compounds from Musa acuminata var. "Yangambi km 5" (AAA) and their activity against Mycosphaerella fijiensis” (J Nat Prod, 2007)
Calls of active or inactive are those of the source. The calls are words filed in the database; no cut-off is given here.

How the values were obtained:
Type in all cases: functional
[1] = system: Pseudocercospora fijiensis; experiment: Inhibition of Mycosphaerella fijiensis spore germination at 50 to 100 ppm
In short: (§1)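 Ascospores were exposed to compound at 10, 50 or 100 ppm for 24 h at 27 °C. Germination and germ-tube length were scored microscopically on 50-150 ascospores. Run in quadruplicate.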

[2] = system: Pseudocercospora fijiensis; experiment: Inhibition of Mycosphaerella fijiensis mycelial growth at 50 to 100 ppm after 15 days
In short: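 Colonies (2 ± 1 mg) were taken from conidia grown 4 days on PDA. They were placed 20 per dish on PDA holding 10, 50 or 100 ppm compound added in EtOH (max 3.7%). Colony weight was taken at 7 and 15 days (10 colonies each) against EtOH-only blank medium. Run in quadruplicate and analysed by one-way ANOVA.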

[3] = system: Pseudocercospora fijiensis; experiment: Growth inhibition of Mycosphaerella fijiensis by microtitre plate photometric assay
In short: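 Mycelial fragments came from monosporic PDA subcultures of several strains grown 15-20 days at 27 °C. They were bead-vortexed, filtered at 100 µm, counted and set to 2 × 10⁴–2 × 10⁶ fragments/mL. Cultures ran in Sabouraud broth with final 0, 5, 10, 20, 30, 40, 50 ppm at 27 °C. OD595 was read daily up to 17 days. IC50 is 50% growth inhibition versus compound-free inoculum.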

[4] = system: Pseudocercospora fijiensis; experiment: Inhibition of Mycosphaerella fijiensis mycelial growth
[5] = system: Pseudocercospora fijiensis; experiment: Inhibition of Mycosphaerella fijiensis spore germination; in short: as §1

Row | SMILES | Activity [1] | Activity [2] | IC50 [3] | Activity [4] | Activity [5]
1 | O=C1C(O)=Cc2cccc3cccc1c23 | Active | Active | 23.4 ppm | – | –
2 | COC1=Cc2cccc3cccc(c23)C1=O | Active | Active | 19.3 ppm | – | –
3 | COc1ccc(-c2ccc3cccc4c3c2C(=O)C=C4)cc1 | – | – | – | Active | –
4 | O=C1C=Cc2cccc3cccc1c23 | – | Active | – | Active | Active
